{"source": "ChEMBL document CHEMBL4219124", "about": "“Alleviating CYP and hERG liabilities by structure optimization of dihydrofuran-fused tricyclic benzo[d]imidazole series - Potent, selective and orally efficacious microsomal prostaglandin E synthase-1 (mPGES-1) inhibitors: Part-2” (Bioorg Med Chem Lett, 2018)", "key": {"[1]": {"test": "Ratio of drug uptake in brain to plasma of Dunkin-Hartley guinea pig LPS-induced hyperalgesia pain model at 100 mg/kg, po administered 2 hrs prior to LPS challenge measured 7 hrs post dose", "format": "ADME, organism-based, Cavia porcellus", "conditions": "read-out: BPR", "method_in_brief": "(§1)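 Guinea pigs dosed orally at 10, 30 or 100 mg/kg 2 h before intraplantar LPS in the right hind paw; thermal hyperalgesia scored. Plasma (ng/mL) and brain (ng/g) levels taken 7 h post dose; brain/plasma ratio computed. Means of 6–9 animals per group, single experiment.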"}, "[2]": {"test": "Plasma concentration in Dunkin-Hartley guinea pig LPS-induced hyperalgesia pain model at 100 mg/kg, po administered 2 hrs prior to LPS challenge measured 7 hrs post dose", "format": "ADME, organism-based, Cavia porcellus", "method_in_brief": "as §1"}, "[3]": {"test": "Half life in Beagle dog at 10 mg/kg, po", "format": "ADME, organism-based, Canis lupus familiaris", "conditions": "in vivo", "method_in_brief": "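Half-life calculated from plasma profiles after oral dosing at 10 mg/kg. Rat: male Sprague-Dawley, 0.5% methylcellulose suspension, n = 3. Dog and cynomolgus monkey: Tween 80 (2.5 μL/mL) + 0.5 (w/v) MC suspension.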"}, "[4]": {"test_system": "Cavia porcellus", "test": "Analgesic activity in Dunkin-Hartley guinea pig MIA-induced osteoarthritic pain model assessed as reversal of incapacitance at 100 mg/kg, po administered on day 3 measured 6 to 7 hrs post dose relative to control", "format": "functional", "method_in_brief": "(§2)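 Day 0: monoiodoacetate injected into the right shoulder joint of guinea pigs; saline-injected animals as comparison. Day 3: compound given orally at 100, 250 or 500 mg/kg, and weight-bearing incapacitance on the injected forelimb measured. Plasma sampled at the PD time point, n = 6–8 per group, single experiment.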"}, "[5]": {"test": "Protein binding in cynomolgus monkey plasma at 10 uM after 5 hrs by equilibrium dialysis based LC-MS/MS analysis", "format": "ADME, cell-free, Macaca fascicularis", "conditions": "read-out: PPB (converted)", "method_in_brief": "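Equilibrium dialysis at 10 μM compound; result expressed as percent bound.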"}, "[6]": {"test": "Clearance in Beagle dog at 1 mg/kg, iv", "format": "ADME, organism-based, Canis lupus familiaris", "conditions": "in vivo", "method_in_brief": "(§3)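 Intravenous dose of 1 mg/kg; clearance and Vz derived from the i.v. arm. Rat (male Sprague-Dawley) vehicle 20% NMP + 20% ethanol + 60% PEG 200, mean ± SD (n = 3). Dog vehicle 20% NMP + 20% EtOH + 10% PG + 50% PEG 200:water (3:2). Monkey vehicle 10% NMP + 10% ethanol + 10% PEG + 70% PEG200:water (3:2).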"}, "[7]": {"test": "Tmax in cynomolgus monkey at 10 mg/kg, po", "format": "ADME, organism-based, Macaca fascicularis", "conditions": "in vivo", "method_in_brief": "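Tmax from oral 10 mg/kg dosing. Rat: male Sprague-Dawley, 0.5% MC suspension, n = 3. Guinea pig: 20% NMP + 0.5% MC suspension, n = 3. Dog and monkey: 2.5 μL/mL Tween 80 + 0.5% MC suspension.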"}, "[8]": {"test": "Plasma concentration in Dunkin-Hartley guinea pig LPS-induced hyperalgesia pain model at 10 mg/kg, po administered 2 hrs prior to LPS challenge measured 7 hrs post dose", "format": "ADME, organism-based, Cavia porcellus", "method_in_brief": "as §1"}, "[9]": {"test_system": "Cavia porcellus", "test": "Analgesic activity in Dunkin-Hartley guinea pig hyperalgesia pain model assessed as inhibition of LPS-induced hyperalgesia at 30 mg/kg, po administered 2 hrs prior to LPS challenge measured after 4.5 hrs relative to control", "format": "functional", "method_in_brief": "(§4)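 Guinea pigs received compound orally, once daily, at 10, 30 or 100 mg/kg, 2 h before LPS was injected into the plantar surface of the right paw. Saline-injected animals served as the comparison for thermal hyperalgesia. Plasma and brain drug levels taken 7 h after dosing, mean of n = 6–9 per group, from a single experiment.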"}, "[10]": {"test": "Ratio of drug uptake in brain to plasma of Beagle dog at 10 mg/kg, po", "format": "ADME, organism-based, Canis lupus familiaris", "conditions": "read-out: BPR"}, "[11]": {"test": "Ratio of plasma concentration in Dunkin-Hartley guinea pig MIA-induced osteoarthritic pain model to IC50 for mPGES1 in guinea pig whole blood", "format": "ADME", "conditions": "in vivo"}, "[12]": {"test": "Drug uptake in brain of Dunkin-Hartley guinea pig LPS-induced hyperalgesia pain model at 30 mg/kg, po administered 2 hrs prior to LPS challenge measured 7 hrs post dose", "format": "ADME, organism-based, Cavia porcellus", "conditions": "read-out: Drug uptake", "method_in_brief": "as §4"}, "[13]": {"test": "(§5) AUC (0 to 24 hrs) in Beagle dog at 10 mg/kg, po", "format": "ADME, organism-based, Canis lupus familiaris", "set-up": "dose 10 mg/kg, time < 24 hr, route oral", "conditions": "Beagle, in vivo", "method_in_brief": "(§6)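 Single oral dose of 10 mg/kg. Cmax and AUC0-24 taken from the oral arm. Rat: male Sprague-Dawley, dosed in 0.5% methylcellulose suspension, mean ± SD (n = 3). Guinea pig: 20% NMP + 0.5% MC suspension, mean ± SD (n = 3). Dog and cynomolgus monkey: 2.5 μL/mL Tween 80 + 0.5 (w/v) MC suspension.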"}, "[14]": {"test": "Ratio of drug uptake in brain to plasma of Dunkin-Hartley guinea pig LPS-induced hyperalgesia pain model at 30 mg/kg, po administered 2 hrs prior to LPS challenge measured 7 hrs post dose", "format": "ADME, organism-based, Cavia porcellus", "conditions": "read-out: BPR", "method_in_brief": "as §1"}, "[15]": {"test": "Plasma concentration in Dunkin-Hartley guinea pig MIA-induced osteoarthritic pain model at 250 mg/kg, po measured 2 hrs post dose", "format": "ADME, organism-based, Cavia porcellus", "method_in_brief": "(§7)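 Intra-articular MIA into the right shoulder joint on day 0; oral dosing at 100, 250 or 500 mg/kg on day 3, incapacitance (forelimb weight bearing) measured. Plasma concentration sampled 2 h post dose. Means of 6–8 animals per group, single experiment.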"}, "[16]": {"test_system": "Cavia porcellus", "test": "Analgesic activity in Dunkin-Hartley guinea pig hyperalgesia pain model assessed as inhibition of LPS-induced hyperalgesia administered orally 2 hrs prior to LPS challenge measured after 4.5 hrs", "format": "functional", "conditions": "po", "method_in_brief": "as §4"}, "[17]": {"test": "Drug uptake in brain of Dunkin-Hartley guinea pig LPS-induced hyperalgesia pain model at 10 mg/kg, po administered 2 hrs prior to LPS challenge measured 7 hrs post dose", "format": "ADME, organism-based, Cavia porcellus", "conditions": "read-out: Drug uptake", "method_in_brief": "as §4"}, "[18]": {"test_system": "Cavia porcellus", "test": "Analgesic activity in Dunkin-Hartley guinea pig MIA-induced osteoarthritic pain model assessed as reversal of incapacitance at 500 mg/kg, po administered on day 3 measured at 6 to 7 hrs relative to control", "format": "functional", "method_in_brief": "as §2"}, "[19]": {"test": "(§8) Oral bioavailability in Beagle dog at 10 mg/kg", "format": "ADME, organism-based, Canis lupus familiaris", "conditions": "Beagle, in vivo", "method_in_brief": "(§9)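 Plasma PK after 1 mg/kg i.v. and 10 mg/kg p.o.; %F from both routes. Rat: male Sprague-Dawley, oral 0.5% methylcellulose suspension, i.v. 20% NMP/20% ethanol/60% PEG 200, n = 3. Dog oral: Tween 80 2.5 μL/mL + 0.5% MC suspension. Monkey oral: same Tween/MC suspension; i.v. 10% NMP/10% ethanol/10% PEG/70% PEG200-water premix.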"}, "[20]": {"test": "Plasma concentration in Dunkin-Hartley guinea pig MIA-induced osteoarthritic pain model at 100 mg/kg, po measured 2 hrs post dose", "format": "ADME, organism-based, Cavia porcellus", "method_in_brief": "as §7"}, "[21]": {"test_system": "Canis familiaris", "test": "Toxicity in Beagle dog assessed as emesis at 10 mg/kg, po", "format": "organism-based, Canis lupus familiaris", "conditions": "in vivo"}, "[22]": {"test": "Plasma concentration in Dunkin-Hartley guinea pig LPS-induced hyperalgesia pain model at 30 mg/kg, po administered 2 hrs prior to LPS challenge measured 7 hrs post dose", "format": "ADME, organism-based, Cavia porcellus", "method_in_brief": "as §1"}, "[23]": {"test": "AUC (0 to 24 hrs) in cynomolgus monkey at 10 mg/kg, po", "format": "ADME, organism-based, Macaca fascicularis", "set-up": "time < 24 hr, dose 10 mg/kg, route oral", "conditions": "in vivo", "method_in_brief": "as §6"}, "[24]": {"test_system": "Canis familiaris", "test": "as §5", "format": "ADME, organism-based, Canis lupus familiaris", "set-up": "dose 10 mg/kg, time < 24 hr, route oral", "conditions": "in vivo, 24 h", "method_in_brief": "as §6"}, "[25]": {"test": "Oral bioavailability in cynomolgus monkey at 10 mg/kg", "format": "ADME, organism-based, Macaca fascicularis", "conditions": "in vivo", "method_in_brief": "as §9"}, "[26]": {"test_system": "Canis familiaris", "test": "as §8", "format": "ADME, organism-based, Canis lupus familiaris", "conditions": "in vivo", "method_in_brief": "as §9"}, "[27]": {"test": "Clearance in cynomolgus monkey at 1 mg/kg, iv", "format": "ADME, organism-based, Macaca fascicularis", "conditions": "in vivo", "method_in_brief": "as §3"}}}
{"smiles": "CC1(C)Cc2c(c(C(=O)Nc3ccc(F)c(C(F)(F)F)c3)cc3nc(Nc4c(F)cccc4Cl)[nH]c23)O1", "values": [{"measurement": "Kp at 7 h", "setting": "[1]", "value": 1.06}, {"measurement": "concentration at 7 h", "setting": "[2]", "value": 1080, "unit": "nM"}, {"measurement": "half-life", "setting": "[3]", "value": 14.4, "unit": "h"}, {"measurement": "Activity", "setting": "[4]", "value": 48, "unit": "%"}, {"measurement": "fraction unbound at 5 h, 10 µM", "setting": "[5]", "value": 0.0052}, {"measurement": "clearance", "setting": "[6]", "value": 1.61, "unit": "mL/min/kg"}, {"measurement": "Tmax", "setting": "[7]", "value": 24, "unit": "h"}, {"measurement": "concentration at 7 h", "setting": "[8]", "value": 94, "unit": "ng/mL"}, {"measurement": "inhibition in vivo at 30 mg/kg", "setting": "[9]", "value": 44, "unit": "%"}, {"measurement": "Kp", "setting": "[10]", "value": 0.72}, {"measurement": "Ratio", "setting": "[11]", "value": 7}, {"measurement": "concentration at 7 h", "setting": "[12]", "value": 87, "unit": "ng/g"}, {"measurement": "AUC(0-t) at 24 h", "setting": "[13]", "value": 8240, "unit": "ng·h/mL"}, {"measurement": "Kp at 7 h", "setting": "[14]", "value": 0.6}, {"measurement": "concentration at 2 h", "setting": "[15]", "value": 1510, "unit": "ng/mL"}, {"measurement": "ED50", "setting": "[16]", "value": 39.6, "unit": "mg/kg"}, {"measurement": "concentration at 7 h", "setting": "[17]", "value": 96, "unit": "ng/g"}, {"measurement": "Activity", "setting": "[18]", "value": 83, "unit": "%"}, {"measurement": "bioavailability", "setting": "[19]", "value": 15, "unit": "%"}, {"measurement": "concentration at 2 h", "setting": "[20]", "value": 678, "unit": "ng/mL"}, {"measurement": "Activity", "setting": "[21]", "value": "Non-Toxic"}, {"measurement": "concentration at 7 h", "setting": "[22]", "value": 145, "unit": "ng/mL"}]}
{"smiles": "CC1(C)Cc2c(c(C(=O)Nc3ccc(C(F)(F)F)cn3)cc3nc(Nc4c(Cl)cccc4Cl)[nH]c23)O1", "values": [{"measurement": "half-life", "setting": "[3]", "value": 17, "unit": "h"}, {"measurement": "AUC(0-t) at 24 h", "setting": "[23]", "value": 3670, "unit": "ng·h/mL"}, {"measurement": "fraction unbound at 5 h, 10 µM", "setting": "[5]", "value": 0.005}, {"measurement": "Tmax", "setting": "[7]", "value": 6, "unit": "h"}, {"measurement": "Kp", "setting": "[10]", "value": 0.32}, {"measurement": "AUC", "setting": "[24]", "value": 4432, "unit": "ng·h/mL"}, {"measurement": "bioavailability", "setting": "[25]", "value": 21, "unit": "%"}, {"measurement": "F", "setting": "[26]", "value": 25, "unit": "%"}, {"measurement": "clearance", "setting": "[27]", "value": 8.5, "unit": "mL/min/kg"}]}
{"smiles": "Cc1cccc(Cl)c1Nc1nc2cc(C(=O)Nc3cc(C(F)(F)F)ccc3F)c3c(c2[nH]1)CC(C)(C)O3", "values": [{"measurement": "half-life", "setting": "[3]", "value": 20, "unit": "h"}, {"measurement": "AUC(0-t) at 24 h", "setting": "[23]", "value": 7510, "unit": "ng·h/mL"}, {"measurement": "clearance", "setting": "[6]", "value": 3.5, "unit": "mL/min/kg"}, {"measurement": "Tmax", "setting": "[7]", "value": 12, "unit": "h"}, {"measurement": "AUC(0-t) at 24 h", "setting": "[13]", "value": 12900, "unit": "ng·h/mL"}, {"measurement": "bioavailability", "setting": "[25]", "value": 11, "unit": "%"}, {"measurement": "bioavailability", "setting": "[19]", "value": 40, "unit": "%"}, {"measurement": "clearance", "setting": "[27]", "value": 1.6, "unit": "mL/min/kg"}]}
